Reference: ChEMBL document CHEMBL1154522, “Aryl sulfamates are broad spectrum inactivators of sulfatases: effects on sulfatases from various sources” (Bioorg Med Chem Lett, 2009)

Columns and labels:
Haliotis corrugata [1] = assay: Ratio of Kinact to Ki for abalone entrails type 8 recombinant sulfatase expressed in Escherichia coli by slow phase inactivation
Haliotis corrugata [2] = assay: Inhibition of abalone entrails type 8 recombinant sulfatase expressed in Escherichia coli by fast phase inactivation
Haliotis corrugata [3] = assay: Ratio of Kinact to Ki for abalone entrails type 8 recombinant sulfatase expressed in Escherichia coli by fast phase inactivation
Helix pomatia [4] = assay: Inhibition of Helix pomatia type H1 recombinant sulfatase expressed in Escherichia coli
In short: (§1)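 Snail sulfatase incubated at pH 7 with 0–500 µM 3-nitrophenyl sulfamate; residual activity plotted semi-logarithmically against time, and pseudo-first-order rates replotted against inactivator concentration to fit Ki and kinact (E + I ⇌ E·I → E–P).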

Patella vulgata [5] = assay: Protection against inactivation in Patella vulgata type 5 recombinant sulfatase expressed in Escherichia coli assessed as ratio of residual enzyme activity to initial activity at 1 mM after 20 seconds using 4-nitrophenyl sulfate as substrate
In short: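 Limpet sulfatase given 1 mM sulfamate at pH 7 with or without 79 mM 4-nitrophenyl sulfate; residual activity assayed 20 s after inactivator addition, expressed as vres/v0 against an untreated control.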

[6] = molecular target: Arylsulfatase (Pseudomonas aeruginosa (strain ATCC 15692 / PAO1 / 1C / PRS 101 / LMG12228)) (UniProt P51691); assay: Inhibition of Pseudomonas aeruginosa recombinant arylsulfatase A expressed in Escherichia coli
Sequence of Arylsulfatase (Pseudomonas aeruginosa (strain ATCC 15692 / PAO1 / 1C / PRS 101 / LMG12228)) (P51691 whole entry): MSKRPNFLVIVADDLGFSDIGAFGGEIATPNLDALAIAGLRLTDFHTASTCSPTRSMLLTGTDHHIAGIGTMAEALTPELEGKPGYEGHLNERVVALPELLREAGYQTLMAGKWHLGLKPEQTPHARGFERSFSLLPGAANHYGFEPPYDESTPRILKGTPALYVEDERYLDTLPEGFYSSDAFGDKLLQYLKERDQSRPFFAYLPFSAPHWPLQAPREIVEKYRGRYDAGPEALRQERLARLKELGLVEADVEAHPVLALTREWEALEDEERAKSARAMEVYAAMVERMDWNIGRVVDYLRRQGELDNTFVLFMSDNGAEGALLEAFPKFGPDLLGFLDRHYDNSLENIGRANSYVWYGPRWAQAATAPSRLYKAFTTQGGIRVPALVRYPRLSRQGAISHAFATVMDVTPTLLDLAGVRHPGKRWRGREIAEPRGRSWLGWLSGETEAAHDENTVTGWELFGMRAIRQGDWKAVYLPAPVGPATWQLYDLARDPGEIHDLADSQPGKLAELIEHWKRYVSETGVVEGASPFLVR

[7] = molecular target: Arylsulfatase (Pseudomonas aeruginosa (strain ATCC 15692 / PAO1 / 1C / PRS 101 / LMG12228)) (UniProt P51691); assay: Ratio of Kinact to Ki for Pseudomonas aeruginosa recombinant arylsulfatase A expressed in Escherichia coli
Patella vulgata [8] = assay: Ratio of Kinact to Ki for Patella vulgata type 5 recombinant sulfatase expressed in Escherichia coli
In short: (§2)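 Limpet sulfatase at pH 7 with 0–12.5 mM sulfamate; semi-logarithmic plots of residual activity over time, inactivation rates replotted against concentration to give Ki and kinact.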

Haliotis corrugata [9] = assay: Inhibition of abalone entrails type 8 recombinant sulfatase expressed in Escherichia coli by slow phase inactivation
Haliotis corrugata [10] = assay: Protection against inactivation in abalone entrails type 8 recombinant sulfatase expressed in Escherichia coli assessed as ratio of residual enzyme activity to initial activity at 0.5 mM after 25 seconds using 4-nitrophenyl sulfate as substrate
In short: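 Abalone sulfatase given 0.5 mM sulfamate at pH 7 with or without 30 mM 4-nitrophenyl sulfate; residual activity assayed 25 s after inactivator addition, expressed as vres/v0 against an untreated control.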

Helix pomatia [11] = assay: Ratio of Kinact to Ki for Helix pomatia type H1 recombinant sulfatase expressed in Escherichia coli; in short: as §1
Patella vulgata [12] = assay: Inhibition of Patella vulgata type 5 recombinant sulfatase expressed in Escherichia coli; in short: as §2
Helix pomatia [13] = assay: Activity at Helix pomatia type H1 recombinant sulfatase expressed in Escherichia coli
In short: (§3)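 Hydrolysis of potassium 4-nitrophenyl sulfate followed by release of 4-nitrophenol; Vmax is expressed per mg protein and Km in mM; Vmax/Km is derived from these.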

Haliotis corrugata [14] = assay: Ratio of Vmax/Km for abalone entrails type 8 recombinant sulfatase expressed in Escherichia coli
Haliotis corrugata [15] = assay: Activity at abalone entrails type 8 recombinant sulfatase expressed in Escherichia coli assessed per mg of protein
In short: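 Crude limpet or abalone enzyme hydrolysing potassium 4-nitrophenyl sulfate; 4-nitrophenol release read at 410 nm; 10 mM α-cyclodextrin added to raise sensitivity (Δε410 14400 M−1 cm−1 at pH 7); Vmax per mg protein, Km in mM.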

Haliotis corrugata [16] = assay: Activity at abalone entrails type 8 recombinant sulfatase expressed in Escherichia coli
Helix pomatia [17] = assay: Activity at Helix pomatia type H1 recombinant sulfatase expressed in Escherichia coli assessed per mg of protein; in short: as §3
Helix pomatia [18] = assay: Ratio of Vmax/Km for Helix pomatia type H1 recombinant sulfatase expressed in Escherichia coli; in short: as §3
Patella vulgata [19] = assay: Activity at Patella vulgata type 5 recombinant sulfatase expressed in Escherichia coli
[20] = molecular target: Arylsulfatase (Pseudomonas aeruginosa (strain ATCC 15692 / PAO1 / 1C / PRS 101 / LMG12228)) (UniProt P51691); assay: Ratio of Vmax/Km for Pseudomonas aeruginosa recombinant arylsulfatase A expressed in Escherichia coli; in short: as §3

Row | Ratio (Haliotis corrugata [1]) [s⁻¹ mM⁻¹] | T1/2 (Haliotis corrugata [2]) [s] | Ratio (Haliotis corrugata [3]) [s⁻¹ mM⁻¹] | T1/2 (Helix pomatia [4]) [s] | Ratio (Patella vulgata [5]) | T1/2 [6] [s] | Ratio [7] [s⁻¹ mM⁻¹] | Ratio (Patella vulgata [8]) [s⁻¹ mM⁻¹] | T1/2 (Haliotis corrugata [9]) [s] | Ratio (Haliotis corrugata [10]) | Ratio (Helix pomatia [11]) [s⁻¹ mM⁻¹] | T1/2 (Patella vulgata [12]) [s] | Km (Helix pomatia [13]) [mM] | Vmax/Km (Haliotis corrugata [14]) | Vmax (Haliotis corrugata [15]) [mmol/min/mg] | Km (Haliotis corrugata [16]) [mM] | Vmax (Helix pomatia [17]) [mmol/min/mg] | Vmax/Km (Helix pomatia [18]) | Km (Patella vulgata [19]) [mM] | Vmax/Km [20] | SMILES
1 | 0.0005 | 10 | 0.043 | 17 | 0.91 | 11 | 480 | 0.038 | 257 | 1.01 | 1.19 | 18 | – | – | – | – | – | – | – | – | NS(=O)(=O)Oc1cccc([N+](=O)[O-])c1
2 | – | – | – | – | – | – | – | – | – | – | – | – | 2.03 | 0.066 | 0.68 | 10.2 | 0.319 | 0.157 | 10 | 7900 | O=[N+]([O-])c1ccc(OS(=O)(=O)O)cc1
